Screening results deposited in PubChem by The Scripps Research Institute Molecular Screening Center.
Sampled rows, rich in hits. Any-hit rate of the full collection: about 1.9%.
CHRM4 PAM – potentiates acetylcholine response at human M4 receptor. P08173. CHO-K1 hM4/Gqi5, Fluo-8 calcium fluorescence, ACh EC20; 0% = ACh EC20, 100% = maximal ACh. activation, % at 3 µM. hit rate 0.4% among 360,000. AID 624126;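 active = activation above its plate's cutoff, the mean activation of sample wells plus 3 SD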
Target sequence (P08173 whole entry, looked up): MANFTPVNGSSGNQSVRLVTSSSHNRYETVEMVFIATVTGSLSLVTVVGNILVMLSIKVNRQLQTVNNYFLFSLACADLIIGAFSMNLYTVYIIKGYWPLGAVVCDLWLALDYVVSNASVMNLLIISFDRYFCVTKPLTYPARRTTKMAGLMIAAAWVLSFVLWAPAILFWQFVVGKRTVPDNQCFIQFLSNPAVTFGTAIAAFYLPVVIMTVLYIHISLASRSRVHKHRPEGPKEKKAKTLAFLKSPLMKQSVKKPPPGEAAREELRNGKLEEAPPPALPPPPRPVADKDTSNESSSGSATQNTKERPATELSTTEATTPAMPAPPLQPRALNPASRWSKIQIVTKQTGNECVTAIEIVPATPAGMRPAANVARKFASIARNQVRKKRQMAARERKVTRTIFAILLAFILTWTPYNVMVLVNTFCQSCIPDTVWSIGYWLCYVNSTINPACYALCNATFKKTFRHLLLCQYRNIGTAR
M4 antag – blocks acetylcholine activation of human M4 receptor | P08173 | CHO-hM4 cells, ACh EC80, Fluo-8 calcium fluorescence | hit rate 0.73% among 360,000 | inhibition, % at 3 µM;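 active = inhibition above its plate's cutoff, the mean inhibition of sample wells plus 3 SD, cut at about 27% in these data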;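 note: 0% = acetylcholine EC80 with DMSO and 100% = DMSO without agonist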
M5 antag – CHRM5 antagonism in calcium assay; P08912; AID 624040; CHO-hM5 cells, Fluo-8 calcium fluorescence, ACh EC80; inhibition, % at 3 µM; hit rate 0.59% among 360,000;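 active = inhibition above a per-plate cutoff, the mean of that plate's test compounds plus 3 SD, cut at about 27% in these data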;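 note: 0% = acetylcholine EC80 with DMSO and 100% = DMSO without agonist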
M5 PAM – potentiates acetylcholine response at human M5 receptor. P08912. CHO-K1 hM5, Fluo-8 calcium, ACh EC20 PAM; 0% = ACh EC20, 100% = ACh EC100. activation, % at 3 µM. hit rate 0.3% among 360,000;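 active = activation above the run cutoff, the mean activation of all test compounds plus 3 SD, cut at about 18% in these data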
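System: CHO-K1 hM5 cells. Reagent: acetylcholine, EC20 level. Compound dosing: single dose, 3 µM nominal final test concentration. Timing: Post-acetylcholine fluorescence recording 140 s. Detection: Fluo-8 calcium fluorescence. Read-out: % activation, ACh-normalized. Benchmarks: ACh EC20 and EC100 wells. Repeats: singlicate, one well per test compound.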
CHRM5 agonist – CHRM5 agonism in calcium assay; AID 624037; hit rate 0.19% among 360,000; activation, % at 3 µM; CHO-K1 hM5 cells, Fluo-8 calcium fluorescence; 0% DMSO wells, 100% maximal acetylcholine response; P08912;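 active = activation above the run's mean over test compounds plus 3 SD, cut at about 23% in these data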;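 note: signal is peak over basal fluorescence ratio across the kinetic read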
M4 ag – agonists of human muscarinic M4 receptor (CHRM4); P08173; CHO-K1 hM4/Gqi5, Fluo-8 calcium fluorescence; vehicle 0%, full acetylcholine response 100%; activation, % at 3 µM; hit rate 0.14% among 360,000; AID 624127;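 active = activation above the run mean over all test wells plus 3 SD, cut at about 32% in these data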;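 note: peak over basal fluorescence ratio per well then scaled between controls; 0% = DMSO wells and 100% = acetylcholine at EC100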
Active calls of the source: *; . = not tested or not shown.

SMILES | CHRM4 PAM | M4 antag | M5 antag | M5 PAM | CHRM5 agonist | M4 ag
O=C(c1ccc(Cl)cc1)C1CCCN(C2CCSCC2)C1 (centres undefined) | -19 | 37* | 27* | -17 | -10 | 2
C[N+]1(C)C2CC(OC(=O)C(CO)c3ccccc3)CC1C1OC12 (centres undefined) | . | . | 99* | -18 | -1 | .
O=C1NCN(c2ccccc2)C12CCN(C(CCc1ccccc1)c1nnnn1C1CCCC1)CC2 (centres undefined) | -2 | -26 | 0 | 2 | 8 | 11
N#CC(CCN1CCOCC1)(c1ccccc1)c1ccccc1 | -7 | 14 | 28* | -15 | -12 | 1
CCN(CC)c1ccc(/C=C/[N+](=O)[O-])cc1 | -28 | 29* | 90* | -31 | 96* | 71*
CN1CCC(OC(=O)Cc2ccccc2)CC1 | -14 | 8 | 20 | -19 | -10 | 0
COC(=O)C1=CO[C@@H](C)[C@@H]2CN(CCc3c[nH]c4ccccc34)CC[C@H]12 | -14 | 25 | 49* | -24 | -5 | 1
COc1ccc(OC)c([C@@H](O)[C@H](C)NC(C)(C)C)c1 | -15 | 51* | 24 | -19 | -1 | 0
O=C(COc1ccc(Cl)cc1)NC1CN2CCC1CC2 (centres undefined) | -7 | 12 | 38* | -23 | -9 | 1
O=C(O)C1CN2CCC1CC2 (centres undefined) | 1 | 10 | -1 | -10 | 37* | 1
CCCCCN1C(=O)c2ccccc2[C@@]2(C(=O)OCC)Cc3cc(OC)ccc3[C@@H]12 | 3 | 4 | 7 | 0 | -1 | -2
CCOC(=O)CNC(=O)N1Cc2cc(-c3ccc(OC)cc3)ccc2-n2nncc2C1 | -3 | -7 | -2 | -4 | -2 | 3
C=C1N2CCC(CC2)C1(O)c1ccc(C)c(C)c1 (centres undefined) | -7 | 5 | 33* | -55 | -13 | 1
Fc1ccc(NC(=S)N2Cc3ccccc3-n3nncc3C2)cc1 | 13 | -23 | -2 | 6 | 0 | 2
C[N+]1(C)[C@@H]2CC[C@H]1CC(OC(=O)C(c1ccccc1)c1ccccc1)C2 (some centres undefined) | -18 | 99* | 99* | -17 | -3 | 16
COc1ccc(C(=O)C2CCCN(C3CSCCSC3)C2)cc1OC (centres undefined) | -27 | 39* | 9 | -16 | -19 | 2
CCOC(=O)C1(CCOc2ccccc2)CCN(C(C)CSC)CC1 (centres undefined) | -11 | 7 | 13 | -16 | -8 | 2
COc1cc(/C=C(/C)[N+](=O)[O-])ccc1OCc1ccccc1Cl | -11 | 29* | 27* | 2 | -2 | 1
C[C@H]1CN([C@@H](C)CO)C(=O)CCCn2nncc2CO[C@@H]1CN(C)C(=O)Oc1ccccc1 | 8 | -26 | -4 | -2 | -2 | 1
Cc1ccc(-c2nc3ccccc3c(=O)n2-c2cccc(O)c2)cc1 | 2 | -4 | 1 | -4 | -3 | 3
COc1cccc(CNC2CN3CCC2CC3)c1OC (centres undefined) | -11 | 25 | 60* | -24 | -6 | 2
O=C1C=CC(=O)C2C1C1(Cl)C(Cl)=C(Cl)C2(Cl)C1(Cl)Cl (centres undefined) | 6 | -4 | 16 | -6 | 0 | 3
COC(=O)C12OCC34C(CC5C(C)=C(O)C(=O)CC5(C)C3C(O)C1O)OC(=O)C(OC(=O)/C=C(\C)C(C)C)C24 (centres undefined) | 11 | -15 | 11 | -5 | -8 | 0
c1ccc2c[n+](CCCCCCCCCC[n+]3ccc4ccccc4c3)ccc2c1 | -10 | 27* | 3 | -16 | -7 | 1
CCOC(=O)[C@]12Cc3cc(C)ccc3[C@H]1N(Cc1ccccc1)C(=O)c1ccccc12 | -4 | 4 | 18 | -24 | -8 | 5
SMILES | CHRM4 PAM | M4 antag | M5 antag | M5 PAM | CHRM5 agonist | M4 ag
CC1=CC(C)CC(C)OC(=O)CC(c2ccc(O)cc2)NC(=O)C(Cc2c(Br)[nH]c3ccccc23)N(C)C(=O)C(C)NC(=O)C(C)C1 (centres undefined) | 10 | -9 | -9 | 17 | 1 | -1
ClCCN(CCCl)c1ccc(C=Cc2ccncn2)cc1 | -1 | 4 | 9 | -10 | 2 | 5
COc1cc(/C=C/[N+](=O)[O-])ccc1O | 3 | 16 | -8 | 11 | 10 | 2
CC(Cc1ccccc1Sc1ccccc1)N(C)C (centres undefined) | -40 | 92* | 99* | -21 | -7 | 3
CN1[C@@H]2CC[C@H]1CC(OC(=O)C1C=Nc3ccccc31)C2 (some centres undefined) | -12 | 9 | 4 | -6 | -1 | 2
CCCCn1nnnc1C(C1CC1)N1CCC2(CC1)C(=O)NCN2c1ccccc1 (centres undefined) | -7 | -6 | 5 | -4 | 0 | 6
CCCCCCC[n+]1ccc(-c2cc[n+](CCCCCCC)cc2)cc1 | -7 | 4 | -3 | -6 | -7 | 0
COC(=O)C1=C(c2ccc(-c3ccccc3)c(F)c2)C[C@@H]2CC[C@H]1N2C(=O)NCCc1ccccc1 | -16 | 26 | -3 | -6 | -1 | 2
Cc1ccc2nsnc2c1-n1c(C)nc2ccccc2c1=O | 30* | 14 | -7 | 10 | 3 | 1
C[C@@H]1CN([C@@H](C)CO)C(=O)CCCn2nncc2CO[C@@H]1CN(C)C(=O)Oc1ccccc1 | 4 | -4 | 5 | 5 | -1 | 0
O=c1[nH]c(=O)n(C2CCCCC2)c(O)c1/C=C/C=Nc1ccccc1 | -23 | 9 | 14 | -8 | 28* | 16
CCOC(=O)[C@@]1(C#N)[C@@H]2C=CC(C(N)=O)=CN2[C@@H](C(N)=O)[C@@H]1c1cccc(Cl)c1 | 3 | -15 | -13 | 31* | -4 | 2
CCOC(=O)[C@]12Cc3cc(OC)ccc3[C@H]1N(C1CCCCC1)C(=O)c1cc(OC)ccc12 | 0 | 0 | 7 | 3 | 8 | -2
O=C1NCN(c2ccccc2)C12CCN(C(c1ccnc3ccccc13)c1nnnn1C1CCCC1)CC2 (centres undefined) | -10 | -15 | 1 | -6 | 0 | 6
O=C(OC1CCN(CCCl)CC1)C(c1ccccc1)c1ccccc1 | -18 | 57* | 64* | -19 | -1 | 2
COc1ccccc1N1C(=O)NC(=O)C(CCc2ccncc2)(CCc2ccncc2)C1=O | 11 | -15 | 4 | 28* | 3 | 0
CN(C)CCSC1c2ccccc2CSc2ccccc21 (centres undefined) | -17 | 98* | 99* | -32 | -21 | 5
O=C1c2ccccc2-n2nnc(-c3ccccc3)c2C2c3cc(Br)ccc3CCN12 (centres undefined) | 11 | -17 | -4 | -2 | 2 | 2
